{"source": "ChEMBL document CHEMBL5724801", "about": "“EUbOPEN Chemogenomics Library - Multiplex” (2024)", "system": "Fibroblast", "experiment": "Multiplex assay against human fibroblast", "format": "toxicity, cell-based", "method_in_brief": "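Per cents of healthy-nucleus cells form the tubulin, mitochondrial-mass and membrane-permeability phenotype values. Live cells were stained at seeding with Hoechst33342, BioTracker Green Microtubule Cytoskeleton Dye, MitoTracker Red and Annexin V Alexa Fluor 680. After compound addition they were imaged on a CQ1 microscope at 37°C and 5% CO2, and CellPathfinder machine-learning gating split them into Hoechst high-intensity objects or normal cells, normal cells into healthy, pyknosed or fragmented nuclei, and pyknosed cells into mitotic or apoptotic.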", "key": {"[1]": {"settings": "12 h, 1 µM, compound concentration 1 uM"}, "[2]": {"settings": "12 h, 10 µM, compound concentration 10 uM"}, "[3]": {"settings": "24 h, 1 µM, compound concentration 1 uM"}, "[4]": {"settings": "24 h, 10 µM, compound concentration 10 uM"}, "[5]": {"settings": "48 h, 1 µM, compound concentration 1 uM"}, "[6]": {"settings": "48 h, 10 µM, compound concentration 10 uM"}}, "note": "Where “and” joins values, the source holds several entries; their conditions need not be identical. Equal entries are not always repeated.", "data": [{"compound": "CSCC[C@H](NC=O)C(=O)N[C@@H](CC(C)C)C(=O)N[C@@H](Cc1ccccc1)C(=O)O", "values": [{"measurement": "Population Fragmented Nuclei (%)", "setting": "[1]", "value": "18% and 29%"}, {"measurement": "Population Healthy Nuclei (%)", "setting": "[1]", "value": "69% and 51%"}, {"measurement": "Population Mitochondria Different-Phenotype (%)", "setting": "[1]", "value": "3% and 4%"}, {"measurement": "Population Tubulin-Different-Phenotype (%)", "setting": "[1]", "value": "26% and 39%"}, {"measurement": "Total Cell Count", "setting": "[1]", "value": "182 and 175"}, {"measurement": "Population Fragmented Nuclei (%)", "setting": "[2]", "value": 27, "unit": "%"}, {"measurement": "Population Healthy Nuclei (%)", "setting": "[2]", "value": 39, "unit": "%"}, {"measurement": "Population Hoechst High Intensity Objects (%)", "setting": "[2]", "value": 38, "unit": "%"}, {"measurement": "Population Membrane Permeable-Phenotype (%)", "setting": "[2]", "value": 9, "unit": "%"}, {"measurement": "Population Mitochondria Different-Phenotype (%)", "setting": "[2]", "value": "5% and 3%"}, {"measurement": "Population Normal (%)", "setting": "[2]", "value": 61, "unit": "%"}, {"measurement": "Population Tubulin-Different-Phenotype (%)", "setting": "[2]", "value": "24% and 35%"}, {"measurement": "Total Cell Count", "setting": "[2]", "value": "112 and 315"}, {"measurement": "Population Fragmented Nuclei (%)", "setting": "[3]", "value": 35, "unit": "%"}, {"measurement": "Population Healthy Nuclei (%)", "setting": "[3]", "value": "73% and 46%"}, {"measurement": "Population Hoechst High Intensity Objects (%)", "setting": "[3]", "value": 7, "unit": "%"}, {"measurement": "Population Mitochondria Different-Phenotype (%)", "setting": "[3]", "value": "4% and 9%"}, {"measurement": "Population Normal (%)", "setting": "[3]", "value": 92, "unit": "%"}, {"measurement": "Population Tubulin-Different-Phenotype (%)", "setting": "[3]", "value": "18% and 43%"}, {"measurement": "Total Cell Count", "setting": "[3]", "value": "173 and 179"}, {"measurement": "Population Fragmented Nuclei (%)", "setting": "[4]", "value": 19, "unit": "%"}, {"measurement": "Population Healthy Nuclei (%)", "setting": "[4]", "value": 38, "unit": "%"}, {"measurement": "Population Hoechst High Intensity Objects (%)", "setting": "[4]", "value": 32, "unit": "%"}, {"measurement": "Population Membrane Permeable-Phenotype (%)", "setting": "[4]", "value": 3, "unit": "%"}, {"measurement": "Population Mitochondria Different-Phenotype (%)", "setting": "[4]", "value": "7% and 10%"}, {"measurement": "Population Normal (%)", "setting": "[4]", "value": 67, "unit": "%"}, {"measurement": "Population Tubulin-Different-Phenotype (%)", "setting": "[4]", "value": "25% and 47%"}, {"measurement": "Total Cell Count", "setting": "[4]", "value": "107 and 230"}, {"measurement": "Population Fragmented Nuclei (%)", "setting": "[5]", "value": "16% and 36%"}, {"measurement": "Population Healthy Nuclei (%)", "setting": "[5]", "value": "69% and 47%"}, {"measurement": "Population Mitochondria Different-Phenotype (%)", "setting": "[5]", "value": "1% and 8%"}, {"measurement": "Population Tubulin-Different-Phenotype (%)", "setting": "[5]", "value": "21% and 54%"}, {"measurement": "Total Cell Count", "setting": "[5]", "value": "184 and 174"}, {"measurement": "Population Fragmented Nuclei (%)", "setting": "[6]", "value": 18, "unit": "%"}, {"measurement": "Population Healthy Nuclei (%)", "setting": "[6]", "value": 44, "unit": "%"}, {"measurement": "Population Hoechst High Intensity Objects (%)", "setting": "[6]", "value": 29, "unit": "%"}, {"measurement": "Population Membrane Permeable-Phenotype (%)", "setting": "[6]", "value": 4, "unit": "%"}, {"measurement": "Population Mitochondria Different-Phenotype (%)", "setting": "[6]", "value": "4% and 1%"}, {"measurement": "Population Normal (%)", "setting": "[6]", "value": 70, "unit": "%"}, {"measurement": "Population Tubulin-Different-Phenotype (%)", "setting": "[6]", "value": "24% and 47%"}, {"measurement": "Total Cell Count", "setting": "[6]", "value": "110 and 231"}]}, {"compound": "O=C1N=C(NCc2cccs2)S/C1=C\\c1ccc2ncccc2c1", "values": [{"measurement": "Population Apoptotic (%)", "setting": "[1]", "value": "15.79% and 17.07%"}, {"measurement": "Population Healthy Nuclei (%)", "setting": "[1]", "value": "66.3% and 76.85%"}, {"measurement": "Population Hoechst High Intensity Objects (%)", "setting": "[1]", "value": 0, "unit": "%"}, {"measurement": "Population Membrane Permeable-Phenotype (%)", "setting": "[1]", "value": "3.28% and 1.28%"}, {"measurement": "Population Mitochondria Different-Phenotype (%)", "setting": "[1]", "value": "4.92% and 6.41%"}, {"measurement": "Population Mitotic Cells (%)", "setting": "[1]", "value": "84.21% and 82.93%"}, {"measurement": "Population Normal (%)", "setting": "[1]", "value": 100, "unit": "%"}, {"measurement": "Population Pyknosed Nuclei (%)", "setting": "[1]", "value": "20.65% and 20.2%"}, {"measurement": "Population Tubulin-Different-Phenotype (%)", "setting": "[1]", "value": "6.56% and 12.82%"}, {"measurement": "Total Cell Count", "setting": "[1]", "value": "184 and 203"}, {"measurement": "Population Apoptotic (%)", "setting": "[2]", "value": "20.69% and 27.27%"}, {"measurement": "Population Healthy Nuclei (%)", "setting": "[2]", "value": "61.15% and 75.14%"}, {"measurement": "Population Hoechst High Intensity Objects (%)", "setting": "[2]", "value": 0, "unit": "%"}, {"measurement": "Population Membrane Permeable-Phenotype (%)", "setting": "[2]", "value": "14.58% and 10.29%"}, {"measurement": "Population Mitochondria Different-Phenotype (%)", "setting": "[2]", "value": "25% and 16.91%"}, {"measurement": "Population Mitotic Cells (%)", "setting": "[2]", "value": "79.31% and 72.73%"}, {"measurement": "Population Normal (%)", "setting": "[2]", "value": 100, "unit": "%"}, {"measurement": "Population Pyknosed Nuclei (%)", "setting": "[2]", "value": "18.47% and 18.23%"}, {"measurement": "Population Tubulin-Different-Phenotype (%)", "setting": "[2]", "value": "34.38% and 55.15%"}, {"measurement": "Total Cell Count", "setting": "[2]", "value": "157 and 181"}, {"measurement": "Population Apoptotic (%)", "setting": "[3]", "value": "14.29% and 17.86%"}, {"measurement": "Population Fragmented Nuclei (%)", "setting": "[3]", "value": "10.34% and 5.09%"}, {"measurement": "Population Healthy Nuclei (%)", "setting": "[3]", "value": "72.41% and 81.94%"}, {"measurement": "Population Hoechst High Intensity Objects (%)", "setting": "[3]", "value": 0, "unit": "%"}, {"measurement": "Population Membrane Permeable-Phenotype (%)", "setting": "[3]", "value": "4.08% and 3.39%"}, {"measurement": "Population Mitochondria Different-Phenotype (%)", "setting": "[3]", "value": "5.44% and 3.39%"}, {"measurement": "Population Mitotic Cells (%)", "setting": "[3]", "value": "85.71% and 82.14%"}, {"measurement": "Population Normal (%)", "setting": "[3]", "value": 100, "unit": "%"}, {"measurement": "Population Pyknosed Nuclei (%)", "setting": "[3]", "value": "17.24% and 12.96%"}, {"measurement": "Population Tubulin-Different-Phenotype (%)", "setting": "[3]", "value": "7.48% and 19.77%"}, {"measurement": "Total Cell Count", "setting": "[3]", "value": "203 and 216"}, {"measurement": "Population Apoptotic (%)", "setting": "[4]", "value": "19.05% and 33.33%"}, {"measurement": "Population Fragmented Nuclei (%)", "setting": "[4]", "value": "12.93% and 9.6%"}, {"measurement": "Population Healthy Nuclei (%)", "setting": "[4]", "value": "72.79% and 76.84%"}, {"measurement": "Population Hoechst High Intensity Objects (%)", "setting": "[4]", "value": 0, "unit": "%"}, {"measurement": "Population Membrane Permeable-Phenotype (%)", "setting": "[4]", "value": "11.21% and 5.88%"}, {"measurement": "Population Mitochondria Different-Phenotype (%)", "setting": "[4]", "value": "23.36% and 20.59%"}, {"measurement": "Population Mitotic Cells (%)", "setting": "[4]", "value": "80.95% and 66.67%"}, {"measurement": "Population Normal (%)", "setting": "[4]", "value": 100, "unit": "%"}, {"measurement": "Population Pyknosed Nuclei (%)", "setting": "[4]", "value": "14.29% and 13.56%"}, {"measurement": "Population Tubulin-Different-Phenotype (%)", "setting": "[4]", "value": "49.53% and 66.91%"}, {"measurement": "Total Cell Count", "setting": "[4]", "value": "147 and 177"}, {"measurement": "Population Apoptotic (%)", "setting": "[5]", "value": "14.81% and 21.05%"}, {"measurement": "Population Fragmented Nuclei (%)", "setting": "[5]", "value": "8.85% and 4.11%"}, {"measurement": "Population Healthy Nuclei (%)", "setting": "[5]", "value": "79.2% and 87.21%"}, {"measurement": "Population Hoechst High Intensity Objects (%)", "setting": "[5]", "value": 0, "unit": "%"}, {"measurement": "Population Membrane Permeable-Phenotype (%)", "setting": "[5]", "value": "1.12% and 4.19%"}, {"measurement": "Population Mitochondria Different-Phenotype (%)", "setting": "[5]", "value": "8.38% and 5.76%"}, {"measurement": "Population Mitotic Cells (%)", "setting": "[5]", "value": "85.19% and 78.95%"}, {"measurement": "Population Normal (%)", "setting": "[5]", "value": 100, "unit": "%"}, {"measurement": "Population Pyknosed Nuclei (%)", "setting": "[5]", "value": "11.95% and 8.68%"}, {"measurement": "Population Tubulin-Different-Phenotype (%)", "setting": "[5]", "value": "6.7% and 19.37%"}, {"measurement": "Total Cell Count", "setting": "[5]", "value": "226 and 219"}, {"measurement": "Population Apoptotic (%)", "setting": "[6]", "value": "44.44% and 38.89%"}, {"measurement": "Population Fragmented Nuclei (%)", "setting": "[6]", "value": "18.54% and 16.67%"}, {"measurement": "Population Healthy Nuclei (%)", "setting": "[6]", "value": "75.5% and 74.24%"}, {"measurement": "Population Hoechst High Intensity Objects (%)", "setting": "[6]", "value": 0, "unit": "%"}, {"measurement": "Population Membrane Permeable-Phenotype (%)", "setting": "[6]", "value": "2.63% and 12.24%"}, {"measurement": "Population Mitochondria Different-Phenotype (%)", "setting": "[6]", "value": "33.33% and 14.29%"}, {"measurement": "Population Mitotic Cells (%)", "setting": "[6]", "value": "55.56% and 61.11%"}, {"measurement": "Population Normal (%)", "setting": "[6]", "value": 100, "unit": "%"}, {"measurement": "Population Pyknosed Nuclei (%)", "setting": "[6]", "value": "5.96% and 9.09%"}, {"measurement": "Population Tubulin-Different-Phenotype (%)", "setting": "[6]", "value": "47.37% and 63.95%"}, {"measurement": "Total Cell Count", "setting": "[6]", "value": "151 and 198"}]}]}
